# Compounds with a hit are over-represented: about 2.6% of the library has one in this group of screens.
# DENV2 CPE rescue: inhibitors of DENV2 cytopathic effect, primary screen, cell-based, plate reader, single concentration; CPE inhibition, % at 9.99 µM; DENV2-infected cells, cytopathic effect rescue; 350,000 compounds, 1.7% hits; in the data active = CPE inhibition above about 20%, passing the limit was not always enough; inconclusive = no clear call, values can overlap the other calls; tested in BHK-21 cells;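 note: 0% = median of neutral control wells and 100% = median of positive control wells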
# ERAP1 inh: human ERAP1 aminopeptidase inhibitors, primary screen, biochemical, single point, plate reader; inhibition, % at 10.7 µM; AID 652197, 2013; 340,000 compounds, 0.15% hits; recombinant ERAP1, Leu-AMC fluorescence, 60 min;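 active = mean replicate inhibition of at least 30%, or all replicates individually reaching that 30% level; inactive = mean below 30% and not every replicate reaching it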;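 note: 0% = neutral control wells and 100% = L-leucinethiol positive control wells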
# miR122 inh: miR-122 Renilla sensor signal increase in Huh7, primary screen, miR-122 inhibitor project, cell-based, single point, plate reader; 340,000 compounds, 0.3% hits; Huh7 miR-122 Renilla luciferase sensor, 48 h; neutral wells = 0, positive control = 100; activation (reporter increase), % at 12.5 µM;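 active = mean replicate activation score at least 90 and every replicate individually at or above 90; inconclusive = only one of the two criteria met; inactive = neither criterion met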;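 note: higher luciferase means less miR-122 activity so hits act as miR-122 inhibitors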
# E-selectin induc: E-selectin induction in HUVECs, primary screen, imaging, HUVEC, immunofluorescence imaging, single point; P16581; normalized: neutral wells 0, TNF-alpha wells 100; activation, % at 7.58 µM; 260,000 compounds, 0.37% hits; AID 686992, 2013;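 active = mean E-selectin-positive cell signal at least 10% of the positive control, reached in at least 60% of replicates, without over 20% cell loss; inconclusive = no rule given, readout overlaps actives, possibly toxicity-flagged; inactive = the rest, including those meeting only one limit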
# Target sequence (P16581 whole entry, looked up): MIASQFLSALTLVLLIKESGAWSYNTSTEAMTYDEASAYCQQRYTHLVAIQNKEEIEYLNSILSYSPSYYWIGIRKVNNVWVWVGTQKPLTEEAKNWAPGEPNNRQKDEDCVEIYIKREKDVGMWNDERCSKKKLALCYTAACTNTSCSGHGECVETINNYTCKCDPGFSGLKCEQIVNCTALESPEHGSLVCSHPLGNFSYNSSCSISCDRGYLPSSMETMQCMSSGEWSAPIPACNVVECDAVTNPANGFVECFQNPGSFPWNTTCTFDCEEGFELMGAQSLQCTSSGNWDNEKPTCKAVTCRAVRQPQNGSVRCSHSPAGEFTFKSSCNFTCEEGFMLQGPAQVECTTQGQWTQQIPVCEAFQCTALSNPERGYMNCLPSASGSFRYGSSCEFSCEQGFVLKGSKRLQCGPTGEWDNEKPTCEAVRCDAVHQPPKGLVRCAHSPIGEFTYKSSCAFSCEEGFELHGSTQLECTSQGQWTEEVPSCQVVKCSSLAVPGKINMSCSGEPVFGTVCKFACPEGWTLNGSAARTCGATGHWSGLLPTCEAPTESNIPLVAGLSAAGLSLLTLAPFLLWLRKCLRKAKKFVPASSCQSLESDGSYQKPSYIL
#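 Test system – human umbilical vein endothelial cells (HUVEC), E-selectin induction · Input – 3,000 HUVEC seeded per well · Buffer or medium – EGM-2, gelatin · Compound dosing – single-point compound dose · Detection – immunofluorescence imaging · Measure – percent E-selectin-positive cells · Controls – TNF-alpha high, DMSO low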
# INS-1E GSIS act: GLuc luminescence reporter in INS-1E cells, primary screen for activators of glucose-dependent secretion of insulin; INS-1E GLuc reporter insulin secretion, 2-3 h; activation, % at 16.6 µM; 370,000 compounds, 0.61% hits; AID 743287, 2014;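 active = lowest replicate activation of at least 40%, so every replicate reaches that level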;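 note: 0% = median of neutral control wells and 100% = median of IBMX positive control wells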
# F508del corr: F508del CFTR correction, initial screen, CFBE line, single point; CFBE cells, YFP halide quenching; stimulated with forskolin plus potentiator P3; % fluorescence drop versus neutral controls; activity (quench increase), % at 7.58 µM; 350,000 compounds, 0.36% hits; AID 720511, 2013;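 active = mean added fluorescence quench of at least 8% versus neutral control, with both replicates also reaching 8%; inconclusive = only one of the mean or replicate conditions met; inactive = mean below 8% and not both replicates reaching 8%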;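 note: cells transiently co-express mutant CFTR-F508del with the halide-sensitive YFP; corrector assay measuring rescue of mutant channel to the surface after 24 h compound exposure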
# The depositor's hits bear a star; ? = inconclusive; / = no result shown; ! = a repeat was not active; [ ] = dose if it differs, or a comment.
SMILES,DENV2 CPE rescue,ERAP1 inh,miR122 inh,E-selectin induc,INS-1E GSIS act,F508del corr
COc1ccc(S(=O)(=O)Nc2ccc3c(c2)C(=O)N([C@@H](C)CO)C[C@H](C)[C@@H](CN(C)C(=O)NC2CCCCC2)O3)cc1,16.4,3.0,-2.1[16.7 µM],0.1,-4.7,-0.7
O=C(N/N=C/c1cccc(Cl)c1Cl)Nc1ccccc1,5.5,-0.3,-3.5,/,13.5,-3.3
Cc1nn(C)cc1CN(C)C(=O)c1ccc(OC2CCN(Cc3ccccn3)CC2)cc1,-0.4,-1.3,-0.1,/,3.9,1.4
NC1=NC(=O)/C(=C/c2ccc(Br)cc2)S1,-2.3,2.0,-4.0,/,2.0,-3.4
O=C(c1cccnc1)N1CC2(C1)[C@H](c1ccccc1)[C@@H](CO)N2CC1CC1,9.9,2.9,/,0.0,-4.9,-3.1
COc1ccc(NC(=O)CSc2ccc(-c3ccccn3)nn2)cc1OC,-6.7,-0.9,-8.1,/,-3.0,-2.1
COc1ccc(NC(=O)N2CC[C@@H]3[C@@H](CO)N(C)c4ccc(-c5cccc(C(=O)N(C)C)c5)cc4[C@@H]32)cc1,-20.5,-0.1,6.3[16.7 µM],0.7,-12.2,1.1
COc1ccccc1NC(=O)N1CC[C@@H]2[C@H]1c1cc(C#Cc3ccc(F)cc3)ccc1N(C)[C@@H]2CO,2.5,1.3,1.4[16.7 µM],-0.3,13.1,0.9
Cc1cc(Br)c(NC(=O)C(C)Sc2nnnn2C)c(Br)c1 (stereo unspecified),10.3,-3.1,/,-0.2,-17.8,11.9*
CN1c2ccc(Br)cc2[C@H]2[C@H](CCN2S(=O)(=O)c2cccc(F)c2)[C@H]1CO,118.3*,1.4,21.3[16.7 µM],0.2,-27.9,4.1
C[C@@H]1CN([C@H](C)CO)C(=O)c2cc(C#CC3(O)CCCC3)cnc2O[C@H]1CN(C)C(=O)C1CC1,/,/,-5.8[16.7 µM],1.5,16.3,-0.6
O=S(=O)(Cc1ccccc1)N1CCCCN2[C@H](CO)[C@@H](c3ccc(-c4ccc(F)cc4)cc3)[C@H]2C1,40.9*,-0.1,-4.8[16.7 µM],0.2,-18.5,2.0
Cc1noc(C)c1NC(=O)N(C)C[C@H]1OCCCC[C@H](C)Oc2ccc(NC(=O)NC(C)C)cc2C(=O)N([C@H](C)CO)C[C@@H]1C,102.0*,1.3,6.4[16.7 µM],-0.1,9.2,-3.0
NC(=S)NN=Cc1nccc2c(N)cccc12,2.7,0.5,-12.5,0.3,-3.0,12.6*
C[C@]12c3[nH]c4ccc(Cl)cc4c3CCN1C(=O)[C@@H](CC(=O)NCc1ccco1)C[C@@H]2C(=O)N1CCCCC1,-3.2,/,-6.6,53.0*,-14.3,-1.7
Cc1noc(C)c1S(=O)(=O)N(C)C[C@H]1OCCCC[C@H](C)Oc2ccc(NC(=O)NC(C)C)cc2C(=O)N([C@H](C)CO)C[C@@H]1C,102.5*,3.8,3.4[16.7 µM],/,14.7,0.6
COc1ccc2c3c(n(C)c2c1)[C@@H](CO)N(Cc1cc(F)ccc1F)CC31CN(C(=O)C2CC2)C1,37.9*,-2.1,/,-0.1,-22.8,0.5
CCN1C(=O)[C@H]2[C@H]3CN=C(SCc4ccc(Cl)cc4)N3[C@@](Cc3ccccc3)(C(=O)OC)[C@H]2C1=O,17.4,-1.9,-4.6,/,-16.8,3.4
Cc1ccc(S(=O)(=O)Nc2ccc3c(c2)C(=O)N([C@H](C)CO)C[C@H](C)[C@H](CN(C)C(=O)Nc2ccc(C(F)(F)F)cc2)OCCCC[C@H](C)O3)cc1,53.0*,5.1,8.6[16.7 µM],-0.1,3.2,0.1
O=C(COC(=O)c1ccccc1NC(=O)c1ccccc1)c1cccc([N+](=O)[O-])c1,/,/,-1.4,/,69.4*,/
COc1ccc2c3c(n(C)c2c1)[C@H](CO)N(C(=O)C1CC1)CC31CCN(C(=O)c2ccncc2)CC1,31.9*,-0.2,/,-0.2,36.2,-0.9
CC(C)C#Cc1ccc2c(c1)O[C@@H](CN(C)CC1CC1)[C@@H](C)CN([C@H](C)CO)S2(=O)=O,-14.1,0.3,-3.6[16.7 µM],-0.1,3.0,-0.4
O=C(C1CCCCC1)N1CC2(C1)[C@H](c1ccccc1)[C@H](CO)N2C(=O)c1cccnc1,27.7*,1.8,/,0.2,-9.1,1.4
COC(=O)CCCCCCCCCC[N+]1(C)CCCCC1,/,/,2.2,1.2,25.9,/
CO[C@@H]1CN(C)C(=O)c2cc(NC(C)=O)ccc2OC[C@H](C)N(C(=O)CC2CC2)C[C@H]1C,15.8,-1.0,-6.1[16.7 µM],0.1,0.5,-0.3
SMILES,DENV2 CPE rescue,ERAP1 inh,miR122 inh,E-selectin induc,INS-1E GSIS act,F508del corr
O=C(Nc1ccc2c(c1)OCO2)N[C@@H]1CC[C@@H](CCNC(=O)C2CCC2)O[C@H]1CO,-4.0,-1.7,0.3[16.7 µM],5.4,36.9,-0.6
COCC(=O)N1[C@@H](CO)[C@@H](c2ccccc2)C12CN(C(=O)Nc1ccccc1F)C2,2.5,2.3,/,0.0,-0.9,-2.1
C[C@H](CO)N1C[C@H](C)[C@H](CN(C)C(=O)NC2CCCCC2)Oc2ccc(NC(=O)Cn3cnnn3)cc2C1=O,99.0*,12.9,0.0[16.7 µM],/,23.5,3.2
CC(C)C(NC(=O)OCc1ccccc1)C(=O)NC(Cc1ccc(O)cc1)C(=O)O (stereo unspecified),10.1,0.3,-0.7,/,-11.3,-1.4
COc1ccc(S(=O)(=O)N2CC[C@@H]3[C@H]2c2cc(-c4ccc(F)cc4)ccc2N(C)[C@H]3CO)cc1,/,/,0.0[16.7 µM],-0.1,-10.3,-0.8
O=C(NCc1cc(Cl)cc(Cl)c1)c1ccc2nc([C@@H]3O[C@H](CO)[C@@H](O)[C@H]3O)[nH]c2c1,-4.7,-1.6,0.0,-0.1,55.8*,-2.7
COc1ccc(S(=O)(=O)N2CC(C(=O)O)Oc3ccc(Cl)cc32)cc1 (stereo unspecified),5.8,-5.6,1.3,0.3,-5.6,0.8
COc1ccc2c3c([nH]c2c1)[C@@H](CO)N(C(=O)c1cccnc1)CC31CN(Cc2ccccc2)C1,35.1*,-0.1,/,0.1,-4.2,3.2
CCCc1c(C(=O)Nc2cc(C(C)(C)C)on2)cnn1-c1ccccc1,28.9*,2.6,-7.9,5.0,2.4,-0.3
CN(C)C(=O)C[C@@H]1CC[C@H](NC(=O)Nc2cccc(F)c2)[C@@H](CO)O1,-4.5,-4.4,/,-0.2,4.0,0.4
O=C(Cc1ccccn1)N1CC(=O)N2[C@H](CO)[C@H](c3ccc(-c4ccc(F)cc4)cc3)[C@H]2C1,6.2,-0.2,/,0.2,7.8,0.6
CC(C)[C@H](NC(=O)[C@H](CCCN=C(N)N)NC(=O)NC(Cc1ccccc1)C(=O)O)C(=O)NC(C=O)CCCN=C(N)N (stereo partly specified),7.7,35.4*,0.9,1.3,/,-1.1
CC(C)(C)c1ccc(S(=O)(=O)N2CC(C(=O)O)Oc3ccc(Cl)cc32)cc1 (stereo unspecified),7.5,4.1,-0.9,/,141.6*,-0.1

# Source: PubChem
